According to ChEMBL document CHEMBL4725264, “Synthesis and biological evaluation of a novel photo-activated histone deacetylase inhibitor” (Bioorg Med Chem Lett, 2020):
The source made the active and inactive calls. The calls are words filed in the database; no cut-off is given here.

Experiments:
[1] = biological target: T1, Histone deacetylase (Homo sapiens) (UniProt Q13547+O15379+Q9UBN7+Q92769+Q9UQL6+Q8WUI4+Q9BY41+Q96DB2+P56524+Q9UKV0+Q969S8); test: Inhibition of HDAC in human HL-60 cells assessed as increase in H3 histone acetylation at 10 uM after 24 hrs by Western blot anlaysis; assay type: cell-based
Procedure, shortened: (§1)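 Caged compound coated on angioplasty balloon at 3.0ug/mm2. Balloon either exposed to 365 nm UV (65mW, 4 min) or left unexposed, then compound eluted. HL60 cells (RPMI-1640, 10% heat-inactivated FCS, 37 °C, 5% CO2) treated with eluate at 10.0 µM for 24 h, then PBS-washed. Histones acid-extracted (H2SO4, acetone precipitation), quantified by Bradford. 25 µg per lane run on 15% SDS-PAGE and transferred to PVDF. Blocked in 5% milk, probed overnight at 4 °C with anti-acetyl histone H3, detected with HRP anti-rabbit IgG (1:1000). Untreated cells as control.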

HUVEC = test: Cytotoxicity against HUVEC at 1.0 mmol/L after 24 hrs by trypan blue staining based assay; assay type: cell-based; details: human, 1000 µM
Procedure, shortened: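 HUVECs (pooled donor) grown in Medium-199 with 20% FCS, endothelial cell growth factor and heparin, 37 °C, 5% CO2. Agents dissolved in 100% DMSO and added at final 1.0 mmol/L for 24 h. Viability scored by 0.4% trypan blue exclusion right after culture, relative to viable count at start. Untreated cells as control. At least 3 repeats, averaged.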

[2] = biological target: T1, Histone deacetylase (Homo sapiens); test: Inhibition of HDAC in human HL-60 cells assessed as increase in H3 histone acetylation at 10 uM under UV irradiation after 24 hrs by Western blot anlaysis; assay type: cell-based; procedure, shortened: as §1
[3] = Drug metabolism assessed as photolysis by measuring parent compound at 4.26 mM using MeCN and Water (1:3) as solvent system measured upon irradiation with 8-Watt UV365nm light after 30 mins by HPLC analysis; assay type: physicochemical; details: MeCN and water (1:3) solvent system, read-out: Drug metabolism
Procedure, shortened: (§2)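 Caged compound prepared as 4.26 mM solution in MeCN/water (1:3). Irradiated with 8-Watt 365 nm UV lamp. Aliquots taken at 30, 45, 60, 75 and 90 min and analysed by HPLC for remaining caged parent and released hydroxamic acid (identified by m/z). Carboxamide side product tracked by its separate peak.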

[4] = Drug metabolism assessed as photolysis by measuring parent compound at 4.26 mM using MeCN and Water (1:3) as solvent system measured upon irradiation with 8-Watt UV365nm light after 45 mins by HPLC analysis; assay type: physicochemical; details: MeCN and water (1:3) solvent system, read-out: Drug metabolism; procedure, shortened: as §2
[5] = Drug metabolism assessed as photolysis by measuring parent compound at 4.26 mM using MeCN and Water (1:3) as solvent system measured upon irradiation with 8-Watt UV365nm light after 60 mins by HPLC analysis; assay type: physicochemical; details: MeCN and water (1:3) solvent system, read-out: Drug metabolism; procedure, shortened: as §2
[6] = Drug metabolism assessed as photolysis by measuring parent compound at 4.26 mM using MeCN and Water (1:3) as solvent system measured upon irradiation with 8-Watt UV365nm light after 75 mins by HPLC analysis; assay type: physicochemical; details: MeCN and water (1:3) solvent system, read-out: Drug metabolism; procedure, shortened: as §2
[7] = Drug metabolism assessed as photolysis by measuring parent compound at 4.26 mM using MeCN and Water (1:3) as solvent system measured upon irradiation with 8-Watt UV365nm light after 90 mins by HPLC analysis; assay type: physicochemical; details: MeCN and water (1:3) solvent system, read-out: Drug metabolism; procedure, shortened: as §2
[8] = Drug metabolism assessed as photolysis by measuring parent compound at 85 uM using DMSO, EtOH and water (4:4:92) as solvent system measured upon irradiation with 100mW UV365nm light after 2 mins by HPLC analysis; assay type: physicochemical
[9] = Drug metabolism assessed as photolysis by measuring parent compound at 85 uM using DMSO, EtOH and water (4:4:92) as solvent system measured upon irradiation with 100mW UV365nm light after 4 mins by HPLC analysis; assay type: physicochemical; details: EtOH and water (4:4:92) solvent system, read-out: Drug metabolism
[10] = Drug metabolism assessed as photolysis by measuring parent compound at 85 uM using DMSO, EtOH and water (4:4:92) as solvent system measured upon irradiation with 100mW UV365nm light after 6 mins by HPLC analysis; assay type: physicochemical; details: EtOH and water (4:4:92) solvent system, read-out: Drug metabolism

Row | inhibition [1] | inhibition [2] | remaining at 0.5 h, 4260 µM [3] | remaining at 0.75 h, 4260 µM [4] | remaining at 1 h, 4260 µM [5] | remaining at 1.25 h, 4260 µM [6] | remaining at 1.5 h, 4260 µM [7] | Drug metabolism [8] | remaining at 4 min, 85 µM [9] | remaining at 0.1 h, 85 µM [10] | SMILES | Activity (HUVEC)
1 | Active |  |  |  |  |  |  |  |  |  | CS(=O)(=O)Nc1cccc(-c2ccc(C(=O)NO)cc2)c1 | Toxic
2 | inactive | Active | 53.3% | 18% | 8.4% | 2.4% | 0.7% | 28.9% | 11.1% | 8.2% | COc1cc(C(C)ONC(=O)c2ccc(-c3cccc(NS(C)(=O)=O)c3)cc2)c([N+](=O)[O-])cc1OCCCC(=O)O (centres undefined) | Non-Toxic
3 |  |  |  |  |  |  |  |  |  |  | CC(=O)O[C@H]1C(=O)[C@@]2(C)[C@H]([C@H](OC(=O)c3ccccc3)[C@]3(O)C[C@H](OC(=O)[C@H](O)[C@@H](NC(=O)c4ccccc4)c4ccccc4)C(C)=C1C3(C)C)[C@]1(OC(C)=O)CO[C@@H]1C[C@@H]2O [PACLITAXEL] | Toxic
